Measured values published in ChEMBL document CHEMBL3124793, “Discovery of spirofused piperazine and diazepane amides as selective histamine-3 antagonists with in vivo efficacy in a mouse model of cognition” (J Med Chem, 2014).
Converted amounts (≈) assume the structure as drawn. The source made the active and inactive calls. The calls are words filed in the database; no cut-off is given here.

Assays:
[1] = Intrinsic clearance in rat liver microsomes; type: ADME; conditions: read-out: CLH
[2] = Intrinsic clearance in human liver microsomes; type: ADME; conditions: read-out: CLH
How it was run: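 Human liver microsomal clearance, expressed as μL/min/mg.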

[3] = Apparent permeability from apical to basolateral side in MDCK cells; type: ADME, cell-based, Canis lupus familiaris; conditions: dog
How it was run: (§1)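 MDCK monolayers; A-to-B Papp in 1 × 10⁻⁶ cm/s; efflux taken as ratio of A-to-B Papp over B-to-A Papp.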

[4] = Equilibrium solubility of the compound at pH 7.4; type: physicochemical; conditions: buffer
Histamine H3 receptor [5] = target: T1, Histamine H3 receptor (Homo sapiens, UniProt Q9Y5N1); test: Displacement of [3H]-N-alpha-methylhistamine from human histamine H3 receptor expressed in CHOK1 cells after 1.5 hrs by scintillation proximity assay; type: cell-based, CHO-K1
How it was run: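 Human H3R-CHO-K1 membranes incubated 1.5 h with test compound and [3H]-N-α-methylhistamine in SPA format; nonspecific binding defined with 10 μM imetit; bead-bound radioligand counted. Average of n > 2, standard error <50%.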

[6] = Octanol-water partition coefficient, log D of the compound by shake flask HPLC analysis; type: physicochemical
How it was run: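 logD between octanol and water by shake-flask with HPLC analysis.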

Histamine H3 receptor [7] = target: T1, Histamine H3 receptor; test: Antagonist activity at human histamine H3 receptor long form expressed in CHOK1 cells assessed as inhibition of R-alpha-methylhistamine-induced [35S]GTPgammaS binding after 3 hrs by scintillation proximity assay; type: functional, cell-based, CHO-K1
How it was run: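 Membranes from CHO-K1 cells stably expressing human H3R long form (445 aa) incubated 3 h with test compound, 25 nM R-α-methylhistamine, 10 μM GDP, 0.2 nM [35S]GTPγS and WGA PVT SPA beads; bead-bound [35S]GTPγS counted by scintillation. Average of n > 2, standard error <20%.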

MDCK = test: Efflux ratio of apparent permeability from apical to basolateral side over basolateral to apical side in MDCK cells; type: ADME, cell-based, Canis lupus familiaris; conditions: dog; how it was run: as §1
[8] = Percentage unbound in rat plasma; type: ADME, cell-free
How it was run: (§2)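 Plasma protein binding in human or rat plasma, expressed as percent free.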

[9] = Percentage unbound in human plasma; type: ADME, cell-free; how it was run: as §2
[10] = target: Voltage-gated inwardly rectifying potassium channel KCNH2 (Homo sapiens, UniProt Q12809); test: Inhibition of human ERG expressed in CHOK1 cells by electrophysiological analysis
Rattus norvegicus [11] = test: […] clearance in rat at 1.8 umol/kg, iv; type: ADME, organism-based; conditions: in vivo
How it was run: (§3)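 IV dosing in male fasted rats, doses in μmol/kg; mean Vss, half-life and clearance derived; number of rats per compound reported.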

[12] = Half life in rat at 1.8 umol/kg, iv; type: ADME, organism-based; conditions: in vivo; how it was run: as §3
[13] = Volume of distribution at steady state in rat at 1.8 umol/kg, iv; type: ADME, organism-based; conditions: in vivo, read-out: Vdss; how it was run: as §3
Rattus norvegicus [14] = test: […] clearance in rat at 3.5 umol/kg, iv; type: ADME, organism-based; conditions: in vivo; how it was run: as §3
[15] = Half life in rat at 3.5 umol/kg, iv; type: ADME, organism-based; conditions: in vivo; how it was run: as §3
[16] = Volume of distribution at steady state in rat at 3.5 umol/kg, iv; type: ADME, organism-based; conditions: in vivo, read-out: Vdss
How it was run: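 Male fasted rats given a single IV dose. Volume of distribution taken as the mean from plasma sampling after the IV dose. Animals per compound: 1 to 7.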

Histamine H3 receptor [17] = target: T1, Histamine H3 receptor; test: Inverse agonist activity at human histamine H3 receptor long form expressed in CHOK1 cells assessed as reduction in [35S]GTPgammaS binding after 3 hrs by scintillation proximity assay; type: functional, cell-based; conditions: CHO-K1
How it was run: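 Basal [35S]GTPγS binding, without agonist stimulation, to membranes expressing recombinant human H3R.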

Rattus norvegicus [18] = test: […] clearance in rat at 2.3 umol/kg, iv; type: ADME, organism-based; conditions: in vivo; how it was run: as §3
[19] = Half life in rat at 2.3 umol/kg, iv; type: ADME, organism-based; conditions: in vivo; how it was run: as §3
[20] = Volume of distribution at steady state in rat at 2.3 umol/kg, iv; type: ADME, organism-based; conditions: in vivo, read-out: Vdss; how it was run: as §3

T1 sequence (Q9Y5N1 whole entry): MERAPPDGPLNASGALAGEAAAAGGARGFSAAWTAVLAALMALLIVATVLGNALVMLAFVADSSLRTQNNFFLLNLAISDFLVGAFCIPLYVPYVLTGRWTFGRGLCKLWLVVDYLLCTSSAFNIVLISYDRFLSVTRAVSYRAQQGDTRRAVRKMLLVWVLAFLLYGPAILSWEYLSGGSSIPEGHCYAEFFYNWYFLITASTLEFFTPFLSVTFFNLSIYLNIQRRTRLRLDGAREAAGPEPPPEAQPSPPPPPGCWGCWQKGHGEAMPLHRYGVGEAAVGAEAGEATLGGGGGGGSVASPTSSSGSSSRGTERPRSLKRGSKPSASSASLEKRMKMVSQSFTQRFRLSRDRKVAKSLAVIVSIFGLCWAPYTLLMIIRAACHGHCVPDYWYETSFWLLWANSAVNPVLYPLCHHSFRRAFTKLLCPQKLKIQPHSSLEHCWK
Voltage-gated inwardly rectifying potassium channel KCNH2, sequence (Q12809 whole entry): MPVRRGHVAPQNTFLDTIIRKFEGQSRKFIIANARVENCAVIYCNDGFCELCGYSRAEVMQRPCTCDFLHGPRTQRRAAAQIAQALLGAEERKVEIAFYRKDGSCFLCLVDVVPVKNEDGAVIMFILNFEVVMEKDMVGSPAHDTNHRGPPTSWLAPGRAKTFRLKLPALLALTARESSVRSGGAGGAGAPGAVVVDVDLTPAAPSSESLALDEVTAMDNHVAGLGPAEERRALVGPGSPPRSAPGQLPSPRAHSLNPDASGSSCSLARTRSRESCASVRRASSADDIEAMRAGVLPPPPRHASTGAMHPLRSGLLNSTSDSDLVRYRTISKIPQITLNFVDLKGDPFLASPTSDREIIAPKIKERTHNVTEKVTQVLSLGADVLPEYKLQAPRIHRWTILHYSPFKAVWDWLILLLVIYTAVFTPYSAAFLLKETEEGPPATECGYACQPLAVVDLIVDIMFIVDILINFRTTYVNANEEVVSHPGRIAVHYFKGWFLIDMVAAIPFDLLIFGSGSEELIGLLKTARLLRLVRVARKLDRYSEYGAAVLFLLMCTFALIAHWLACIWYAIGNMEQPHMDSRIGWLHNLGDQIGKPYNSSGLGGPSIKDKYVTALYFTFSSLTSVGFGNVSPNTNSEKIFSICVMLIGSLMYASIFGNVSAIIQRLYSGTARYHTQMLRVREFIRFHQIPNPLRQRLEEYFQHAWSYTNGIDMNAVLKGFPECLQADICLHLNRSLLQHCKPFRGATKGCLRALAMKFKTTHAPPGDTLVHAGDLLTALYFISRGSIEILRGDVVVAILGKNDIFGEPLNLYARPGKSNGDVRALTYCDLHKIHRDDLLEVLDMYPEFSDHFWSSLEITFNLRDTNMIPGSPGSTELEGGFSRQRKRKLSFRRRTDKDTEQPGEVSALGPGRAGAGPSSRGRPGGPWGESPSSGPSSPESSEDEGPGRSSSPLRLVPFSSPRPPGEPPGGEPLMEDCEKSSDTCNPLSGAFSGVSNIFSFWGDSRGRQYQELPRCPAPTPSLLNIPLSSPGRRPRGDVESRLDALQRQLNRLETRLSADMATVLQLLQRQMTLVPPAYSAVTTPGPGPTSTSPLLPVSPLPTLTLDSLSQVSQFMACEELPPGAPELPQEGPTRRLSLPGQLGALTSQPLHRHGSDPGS

| Compound | Ki (Histamine H3 receptor [5]) [nM] | logD [6] | IC50 (Histamine H3 receptor [7]) [nM] | IC50 [10] [nM] | also measured |
| --- | --- | --- | --- | --- | --- |
| O=C(C1CC12CCN(C1CCCCC1)CC2)N1CCN(C2CCCCC2)CC1 (racemic) | 19 | – | – | 20800 | microsomal CLint [1]: 31 µL/min/mg; microsomal CLint [2]: 14 µL/min/mg; Ratio (MDCK): > 2; fraction unbound [8]: 0.62; Papp A→B [3]: < 1.7 ×10⁻⁶ cm/s; fraction unbound [9]: 0.81; solubility thermodynamic [4]: > 500 µM |
| O=C(C1CC12CCN(C1CCOCC1)CC2)N1CCN(c2ccncc2)CC1 (racemic) | 8.4 | -1.09 | – | – | – |
| CC(C)N1CCN(C(=O)N2CC3(CCN(C4CCOCC4)CC3)C2)CC1 | 97 | – | 900 | – | – |
| O=C(C1CC12CCN(C1CCC1)CC2)N1CCN(C2CCOCC2)CC1 (racemic) | 67 | – | 66 | – | – |
| O=C(C1CC12CCC(C1CCCCC1)CC2)N1CCN(C2CCC2)CC1 (racemic) | > 10000 | – | – | – | solubility thermodynamic [4]: 1 µM (≈ 0.359 µg/mL) |
| CC(C)S(=O)(=O)N1CCC2(CCN(C(=O)N3CCCN(C4CCC4)CC3)C2)CC1 | – | 0.8 | 3.2 | > 33000 | CL (Rattus norvegicus [11]): 53 mL/min/kg; half-life [12]: 36 min; Vd [13]: 2.1 L/kg; microsomal CLint [1]: 34 µL/min/mg; microsomal CLint [2]: 20 µL/min/mg; Ratio (MDCK): 6; Papp A→B [3]: 7.8 ×10⁻⁶ cm/s; solubility thermodynamic [4]: > 500 µM |
| O=C(C1CC2(CCN(c3ccccc3)CC2)C1)N1CCN(C2CCC2)CC1 | – | 3.25 | 66 | > 33000 | – |
| O=C(C1CC12CCN(c1ccccc1)CC2)N1CCN(C2CCCCC2)CC1 (racemic) | 1670 | 3.63 | – | – | – |
| O=C(C1CC12CCN(Cc1ccccc1)CC2)N1CCN(C2CCCCC2)CC1 (racemic) | 103 | 2.81 | – | – | – |
| CS(=O)(=O)N1CCC2(CC1)CC(C(=O)N1CCN(C3CCC3)CC1)C2 | – | 0.97 | 11 | – | CL (Rattus norvegicus [14]): 69.8 mL/min/kg; half-life [15]: 24 min; Vd [16]: 1.4 L/kg; microsomal CLint [1]: 16 µL/min/mg; microsomal CLint [2]: 8.3 µL/min/mg; Papp A→B [3]: 19 ×10⁻⁶ cm/s; fraction unbound [9]: 0.67; solubility thermodynamic [4]: > 500 µM |
| CC(C)N1CCN(C(=O)C2CC23CCN(C2CCOCC2)CC3)CC1 (racemic) | 3 | – | 3.2 | – | microsomal CLint [1]: 24 µL/min/mg; microsomal CLint [2]: < 4 µL/min/mg; fraction unbound [8]: 0.69; Papp A→B [3]: 5.4 ×10⁻⁶ cm/s; fraction unbound [9]: 0.87; solubility thermodynamic [4]: > 500 µM |
| CC(C)N1CCCN(C(=O)C2CC3(CCN(C4CCOCC4)CC3)C2)CC1 | – | -1.78 | 14 | – | – |
| O=C(N1CCN(C2CCC2)CC1)N1CCC2(CCN(S(=O)(=O)c3ccccc3)CC2)C1 | – | 2.27 | 21 | – | – |
| CC(C)N1CCCN(C(=O)C2CC3(CCN(C(=O)c4ccccc4)CC3)C2)CC1 | – | 1.63 | 12 | > 33000 | – |
| O=C(C1CC12CCN(CCc1ccccc1)CC2)N1CCN(C2CCCCC2)CC1 (racemic) | 21 | – | 16 | – | – |
| O=C(C1CC2(CCN(C3CCOCC3)CC2)C1)N1CCN(C2CCCCC2)CC1 | – | 0.75 | 1.6 | – | – |
| O=C(C1CC12CCN(C1CCOCC1)CC2)N1CCN(C2CCC2)CC1 (racemic) | 1.3 | 0.24 | 3.6 | – | microsomal CLint [1]: < 4 µL/min/mg; microsomal CLint [2]: 29 µL/min/mg; fraction unbound [8]: 0.8; Papp A→B [3]: 3.9 ×10⁻⁶ cm/s; fraction unbound [9]: 0.91; solubility thermodynamic [4]: > 500 µM; Activity (Histamine H3 receptor [17]): Active |
| O=C(C1CC12CCN(C1CCOCC1)CC2)N1CCN(C2CCCCCC2)CC1 (racemic) | 65 | – | – | – | – |
| O=C(C1CC12CCN(C1CCOCC1)CC2)N1CCN(C2CCCC2)CC1 (racemic) | 1.4 | – | – | – | microsomal CLint [1]: 43 µL/min/mg; microsomal CLint [2]: 7.2 µL/min/mg; fraction unbound [8]: 0.65; Papp A→B [3]: < 2.2 ×10⁻⁶ cm/s; fraction unbound [9]: 0.5; solubility thermodynamic [4]: > 500 µM |
| CC(C)N1CCN(C(=O)[C@@H]2CC23CCN(C2CCOCC2)CC3)CC1 | 16 | -0.35 | 87 | – | – |
| O=C(C1CC12CCNCC2)N1CCN(C2CCCCC2)CC1 (racemic) | 439 | -1 | 360 | > 33000 | – |
| O=C(C1CC12CCN(C1CCOCC1)CC2)N1CCCN(C2CCC2)CC1 (racemic) | 3 | 0.18 | 17 | – | – |

Now from value to molecule, other results behind:

| Ki (Histamine H3 receptor [5]) [nM] | logD [6] | IC50 (Histamine H3 receptor [7]) [nM] | Compound | IC50 [10] [nM] | also measured |
| --- | --- | --- | --- | --- | --- |
| 11 | – | – | O=C(C1CC12CCN(C1CCOCC1)CC2)N1CCN(C2CC2)CC1 (racemic) | – | microsomal CLint [1]: 20 µL/min/mg; microsomal CLint [2]: < 4 µL/min/mg; Papp A→B [3]: 8.4 ×10⁻⁶ cm/s; solubility thermodynamic [4]: > 500 µM |
| – | 1.01 | 4 | O=C(c1ccccc1)N1CCCC2(CCN(C(=O)N3CCCN(C4CCC4)CC3)C2)C1 (stereo not drawn) | – | – |
| – | 0.23 | 4.4 | O=C(N1CCCN(C2CCC2)CC1)N1CCC2(CCCN(C3CCOCC3)C2)C1 (stereo not drawn) | > 33000 | – |
| 55 | 1.09 | 83 | O=C(C1CC12CCN(c1ccncc1)CC2)N1CCN(C2CCCCC2)CC1 (racemic) | – | – |
| – | 1.74 | 6.5 | O=C(N1CCCN(C2CCC2)CC1)N1CCC2(CCCN(S(=O)(=O)c3ccccc3)C2)C1 (stereo not drawn) | > 33000 | – |
| 26 | 0.74 | 12 | O=C(C1CC12CCN(C1CCOCC1)CC2)N1CCN(C2CCCCC2)CC1 (racemic) | – | – |
| – | -0.87 | 32 | CC(C)N1CCN(C(=O)N2CCC3(CCN(C4CCOCC4)CC3)C2)CC1 | > 33000 | – |
| – | -0.46 | 6.3 | O=C(C1CC2(CCN(C3CCOCC3)CC2)C1)N1CCN2CCCCC2C1 (stereo not drawn) | – | – |
| 1300 | – | 1100 | CN1CCN(C(=O)C2CC23CCN(C2CCOCC2)CC3)CC1 (racemic) | – | – |
| – | – | 340 | O=C(c1ccccc1)N1CCC2(CC1)CCN(C(=O)C1CCN(C3CCC3)CC1)C2 | – | – |
| 47 | 0.74 | 19 | CC(C)N1CCC2(CC1)CC2C(=O)N1CCN(C2CCCCC2)CC1 (racemic) | – | – |
| – | 1.71 | 2.7 | O=C(N1CCCN(C2CCC2)CC1)N1CCC2(CCN(S(=O)(=O)c3ccccc3)CC2)C1 | > 33000 | – |
| – | -0.89 | 0.8 | O=C(C1CC2(CCN(C3CCOCC3)CC2)C1)N1CCCN(C2CCC2)CC1 | – | – |
| – | 2.09 | – | O=C(c1ccccc1)N1CCC2(CC1)CC(C(=O)N1CCN(C3CCC3)CC1)C2 | > 33000 | – |
| – | 1.8 | 13 | O=C(c1ccccc1)N1CCC2(CC1)CCN(C(=O)N1CCN(C3CCC3)CC1)C2 | > 33000 | CL (Rattus norvegicus [18]): 91 mL/min/kg; half-life [19]: 66 min; Vd [20]: 3.7 L/kg; microsomal CLint [1]: 25 µL/min/mg; microsomal CLint [2]: 18 µL/min/mg; Ratio (MDCK): 4.5; Papp A→B [3]: 8.8 ×10⁻⁶ cm/s; solubility thermodynamic [4]: > 500 µM |
| – | -0.19 | 140 | CC(C)N1CCN(C(=O)N2CCC3(CCCN(C4CCOCC4)C3)C2)CC1 (stereo not drawn) | > 33000 | – |
| – | 1.62 | 18 | O=C(c1ccccc1)N1CCC2(CCCN(C(=O)N3CCCN(C4CCC4)CC3)C2)CC1 | – | – |
| – | 1.22 | 3.6 | O=C(c1ccccc1)N1CCC2(CC1)CCN(C(=O)N1CCCN(C3CCC3)CC1)C2 | > 33000 | – |
